Laboratory results: ChEMBL document CHEMBL5331102, “Novel S1R agonists counteracting NMDA excitotoxicity and oxidative stress: A step forward in the discovery of neuroprotective agents” (Eur J Med Chem, 2023)
In brackets after ≈: the same amount, converted by molar mass. Activity calls are given as the source filed them. No cut-off for these calls is given here.

Experiments:
PC-12 [1] = assay: Neuroprotective activity in rat PC12 cells assessed as induction of NGF-mediated neurite outgrowth at 0.1 to 5 uM by neurite outgrowth assay; format: functional, cell-based; conditions: dose 0.1-5 µM
Summary of the method: (§1)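 PC12 cells stimulated with NGF (2.5 nM) and treated with compound up to 5 μM, alone or after pre-treatment with S1R antagonist NE-100 (3 μM); read-out is percentage of cells bearing neurite sprouts; mean ± SEM of three independent experiments.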

[2] = Toxicity in Zebrafish embryos assessed as morphological abnormality by observing inflated swim bladder at 10 uM incubated for 5 days by Teratogenic test; format: tissue-based, Danio rerio, Embryo; conditions: in vivo, 120 h, time 5 day
Summary of the method: (§2)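 Tg(GFAP:GFP) zebrafish embryos, 8 per group, exposed from 1 h post-fertilization to increasing compound concentrations at 28 °C for about 5 days without medium change; mortality, developmental defects and morphology score assessed at 5 dpf.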

PC-12 [3] = assay: Cytotoxicity against rat PC12 cells assessed as reduction in cell viability at <1 uM incubated for 24 hrs by MTT assay; format: toxicity, cell-based; conditions: pc-12, 24 h
LoVo = assay: Cytotoxicity against human LoVo cells assessed as reduction in cell survival rate at <=10 uM incubated for 24 to 72 hrs by MTT assay; format: toxicity, cell-based; conditions: time 24-72 hrs
Summary of the method: (§3)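 Cancer lines grown in Ham's F-12K or DMEM with 10% FBS, used in exponential growth; seeded 2500 cells/well, exposed to 0.1–100 μM for 24, 48 and 72 h continuous. Viability by CellTiter 96 AQueous One (tetrazolium) absorbance at 490 nm; three independent experiments in quadruplicate, % survival vs untreated.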

[4] = Toxicity in Zebrafish embryos assessed as variation in embryo morphology score at 10 uM incubated for 5 days by Teratogenic test; design: species or system Danio rerio; conditions: in vivo, 120 h, time 5 day; summary of the method: as §2
[5] = Toxicity in Zebrafish embryos assessed as variation in embryo morphology score at 1 uM incubated for 5 days by Teratogenic test; design: species or system Danio rerio; conditions: in vivo, 120 h, time 5 day; summary of the method: as §2
[6] = Toxicity in Zebrafish embryos assessed as morphological abnormality by observing oedema at 10 uM incubated for 5 days by Teratogenic test; design: species or system Danio rerio, Embryo; conditions: in vivo, 120 h, time 5 day; summary of the method: as §2
SH-SY5Y [7] = assay: Neuroprotective activity in human SH-SY5Y cells assessed as prevention of NMDA induced cytotoxicity by measuring cell viability at 1 uM preincubated with PB212 for 1hrs followed by compound addition in presence of NMDA and measured after 24 hrs by MTT assay; format: functional, cell-based
Summary of the method: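 SH-SY5Y cells pre-incubated 1 h with S1R antagonist PB212 (5 μM), then treated with compound (1 or 5 μM) plus PB212 (5 μM) and either rotenone 25 μM or NMDA 250 μM for 24 h; viability by MTT; two-way ANOVA with Bonferroni post hoc test.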

SH-SY5Y [8] = assay: Cytotoxicity against human SH-SY5Y cells assessed as cell death at 0.1 to 50 uM incubated for 72 hrs by MTT assay; format: toxicity, cell-based; conditions: dose 0.1-50 µM
Summary of the method: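 SH-SY5Y cells kept in DMEM/10% FBS, 2 mM glutamine, 37 °C, 5% CO2; ~7000 cells/well, after 1 day given compound (six concentrations, 0.1–100 μM; DMSO stocks 10 mM) in 2% FBS medium for 72 h. MTT (0.5% w/v, 2 h), formazan dissolved in DMSO, absorbance read; triplicates, % of untreated control.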

SH-SY5Y [9] = assay: Neuroprotective activity in human SH-SY5Y cells assessed as prevention of rotenone induced cell damage by measuring cell viability at 1 uM incubated for 24 hrs in presence of rotenone by MTT assay; format: functional
Summary of the method: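 SH-SY5Y cells co-exposed 24 h at 37 °C to rotenone 25 μM and compound at 1.0 or 5.0 μM in 2% FBS medium; viability by MTT, mean ± SD of three independent experiments.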

[10] = Toxicity in Zebrafish embryos assessed as morphological abnormality by observing poor pigmentation at 10 uM incubated for 5 days by Teratogenic test; design: species or system Danio rerio, Embryo; conditions: in vivo, 120 h, time 5 day; summary of the method: as §2
[11] = Thermodynamic solubility of the compound in KH2PO4/Na2HPO4 buffer at pH 7.4 incubated for 24 hrs; format: physicochemical; conditions: read-out: Therm_solubility
Summary of the method: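 10 mM DMSO stock diluted 1:100 into buffer (HCl/KCl pH 1.2; KH2PO4/NaOH pH 6.8; KH2PO4/Na2HPO4 pH 7.4), 1% v/v DMSO final; shaken 24 h at 1200 rpm, filtered through 0.45 μm polycarbonate membrane, filtrate diluted 1:1 with MeOH and analysed.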

[12] = biological target: Glutamate [NMDA] receptor (Homo sapiens) (UniProt Q05586+Q12879+Q13224+O15399+O60391+Q14957+Q8TCU5); assay: Displacement of [3H]CGP39653 from human NMDAR at 25 nM by scintillation counting analysis; format: protein-complex assay
Summary of the method: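 NMDA receptor binding with [3H]CGP39653 (5 nM) as radioligand, test compound at 25 nM; displacement read by scintillation counting and reported as % inhibition of control specific binding.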

PANC-1 = assay: Cytotoxicity against human PANC-1 cells assessed as reduction in cell survival rate at 100 uM incubated for 48 to 72 hrs by MTT assay; format: toxicity, cell-based; conditions: panc-1, 100 µM, time 48-72 hrs; summary of the method: as §3
PC-12 [13] = assay: Neuroprotective activity in rat PC12 cells assessed as induction of NGF-mediated neurite outgrowth at 0.5 uM by neurite outgrowth assay (Rvb=26 +/- 4%); format: functional; summary of the method: as §1
PC-12 [14] = assay: Cytotoxicity against rat PC12 cells assessed as reduction in cell viability at <5 uM incubated for 24 hrs by MTT assay; format: toxicity, cell-based; conditions: pc-12, 24 h

In the case of `c1ccc(CC2CCN(CCOc3ccccc3)CC2)cc1`, the Activity (PC-12 [1]) is reported as “Dose-Dependent Effect”, the Activity [2] is reported as “Toxic” and the Activity (PC-12 [3]) is reported as “Non-Toxic”. For the same compound, the Activity (LoVo) was “Non-Toxic”, the Activity [4] was “Toxic” and the Activity [5] was “Non-Toxic”. The Activity [6] was “Toxic”, the Activity (SH-SY5Y [7]) was “inactive” and the Activity (SH-SY5Y [8]) was “Non-Toxic”. For the same compound, the Activity (SH-SY5Y [9]) was 65%, the Activity [10] was “Toxic” and the solubility thermodynamic at 24 h [11] was 7800 µg/mL (≈ 26.4 mM). For the same compound, the Activity [12] was under 11.9%, the Activity (PANC-1) was 20% and the Activity (PC-12 [13]) was 37%.
With `c1ccc(CC2CCN(CCCOc3ccccc3)CC2)cc1` the Activity (PC-12 [1]) was “Dose-Dependent Effect”, the Activity (LoVo) was “Non-Toxic” and the Activity [4] was “Non-Toxic”. For the same compound, the Activity [5] was “Non-Toxic”, the Activity (SH-SY5Y [7]) was “inactive” and the Activity (SH-SY5Y [8]) was “Non-Toxic”. For the same compound, the Activity (SH-SY5Y [9]) was 68%, the Activity (PC-12 [14]) was “Non-Toxic” and the solubility thermodynamic at 24 h [11] was 2800 µg/mL (≈ 9.05 mM). The Activity [12] was under 11.9% and the Activity (PANC-1) was 20%.
